The subject of assay [1] is Plasmodium berghei. Nature of the assay: Antiplasmodial activity against Plasmodium berghei NK65 infected in Swiss mouse assessed as reduction in parasitemia at 20 mg/kg, ip administered for 3 consecutive days post infection measured on day 5 post infection relative to control. In kind it is functional. Also on record: scale not given: the % may be the effect or the level left. The essentials: (§1)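 P. berghei NK65 suppressive test: adult Swiss outbred mice (20±2 g) inoculated ip with 1×10^5 infected red cells, randomized to groups, dosed daily for three days by oral gavage or ip injection with test compound at 50 mg/kg in 3% (v/v) DMSO; CQ 20 mg/kg and vehicle groups in parallel. Giemsa-stained tail-blood smears on days 5, 7, 9; inhibition = [(C−T)/C]×100 versus untreated control.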

In assay [2] the test system is Plasmodium berghei. The assay is described as follows: Antiplasmodial activity against Plasmodium berghei NK65 infected in Swiss mouse assessed as reduction in parasitemia at 20 mg/kg, po administered via gavage for 3 consecutive days post infection measured on day 9 post infection relative to control. In kind it is functional. Also on record: scale not given: the % may be the effect or the level left. An outline of the steps:
as §1

The test system of assay [3] is Plasmodium berghei. The assay is described as follows: Antiplasmodial activity against Plasmodium berghei NK65 infected in Swiss mouse assessed as reduction in parasitemia at 20 mg/kg, ip administered for 3 consecutive days post infection measured on day 7 post infection relative to control. In kind it is functional. Also on record: scale not given: the % may be the effect or the level left. An outline of the steps:
as §1

For assay [4], the system named is Plasmodium berghei. The assay is described as follows: Antiplasmodial activity against Plasmodium berghei NK65 infected in Swiss mouse assessed as reduction in parasitemia at 20 mg/kg, ip administered for 3 consecutive days post infection measured on day 9 post infection relative to control. The class given is functional. Also on record: scale not given: the % may be the effect or the level left. An outline of the steps:
as §1

Assay [5] relates to Plasmodium berghei. The assay is described as follows: Antiplasmodial activity against Plasmodium berghei NK65 infected in Swiss mouse assessed as assessed as mouse survival at 20 mg/kg, po administered via gavage for 3 consecutive days post infection measured on day 9 post infection (reference value: 19 +/- 5 days). In kind it is functional.
In assay [6] the test system is Plasmodium berghei. Nature of the assay: Antiplasmodial activity against Plasmodium berghei NK65 infected in Swiss mouse assessed as reduction in parasitemia at 20 mg/kg, po administered via gavage for 3 consecutive days post infection measured on day 7 post infection relative to control. On the set-up: scale not given: the % may be the effect or the level left. In kind it is functional. An outline of the steps:
as §1

Assay [7] has as its system Plasmodium falciparum. Nature of the assay: Plasmodicidal activity against Plasmodium falciparum 3D7A infected in erythrocytes assessed as parasite survival at 10 times IC50 pre-incubated for 24 hrs followed by compound washout and measured after 24 hrs by […] incorporation assay (reference value: 100%). In kind it is functional.
The subject of a further assay is HepG2. The assay is described as follows: Cytotoxicity against human HepG2 cells assessed as reduction in cell viability after 24 hrs by MTT assay. In kind it is cell-based. Conditions: HepG2, 24 h. An outline of the steps:
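HepG2 cells in RPMI-1640 with 10% heat-inactivated serum, seeded 5×10^3 per well, allowed to adhere 18 h at 37 °C, then exposed to compound (400–6.2 µM) for 24 h at 37 °C, 5% CO2. MTT (5 mg/mL) for 3 h, formazan dissolved in DMSO, absorbance 570 nm with 630 nm background; viability as percent of untreated control.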

For assay [8], the system named is Plasmodium berghei. The assay is described as follows: Antiplasmodial activity against Plasmodium berghei NK65 infected in Swiss mouse assessed as assessed as mouse survival at 20 mg/kg, ip administered for 3 consecutive days post infection measured on day 9 post infection (reference value: 19 +/- 5 days). The class given is functional.
In assay [9] the test system is Plasmodium berghei. Nature of the assay: Antiplasmodial activity against Plasmodium berghei NK65 infected in Swiss mouse assessed as reduction in parasitemia at 20 mg/kg, po administered via gavage for 3 consecutive days post infection measured on day 5 post infection relative to control. In kind it is functional. Also on record: scale not given: the % may be the effect or the level left. An outline of the steps:
as §1

Assay [10] concerns Plasmodium falciparum. Nature of the assay: Plasmodicidal activity against Plasmodium falciparum 3D7A infected in erythrocytes assessed as parasite survival at 10 times IC50 pre-incubated for 48 hrs followed by compound washout and measured after 24 hrs by […] incorporation assay (reference value: 100%). The class given is functional.

Among the data in ChEMBL document CHEMBL4145611, “Discovery of Marinoquinolines as Potent and Fast-Acting Plasmodium falciparum Inhibitors with in Vivo Activity” (J Med Chem, 2018) are Activity, Survival and EC50 values, retold here.

Where only a bound is given, the exact number is not on record here.

Consider `CCN(CC)CCCC(C)Nc1ccnc2cc(Cl)ccc12` (stereo unspecified) [CHLOROQUINE], for which the Activity in the assay with Plasmodium berghei [1], with Plasmodium berghei [2], in the assay on Plasmodium berghei [3], in the assay on Plasmodium berghei [4], in the assay on Plasmodium berghei [6] and in the assay with Plasmodium berghei [9] was 100% in each case. Moreover, the Survival in the assay with Plasmodium berghei [5] was more than 30 days; with Plasmodium falciparum [7] it was 16%; in the assay on Plasmodium berghei [8], more than 30 days; in the assay on Plasmodium falciparum [10] it was 8%. The concentration giving a half-maximal response (EC50) with HepG2 turned out to be 384 µM.

As usually defined, the EC50 is the concentration giving half of the maximal effect.
